Assays:
Mus musculus [1] = experiment: Ex vivo inhibition of the accumulation of (-)-[3H]Norepinephrine in slices from the middle part of the mouse brain. (i.p.); format: functional; conditions: ip
Procedure, shortened: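 Compound given i.p.; mice killed 60 min later. Brain slices (about 1 mm) preincubated 5 min at 37 °C in Krebs-Henseleit buffer with 1 × 10^-4 M pargyline, glucose, ascorbate and EDTA under 6.5% CO2/O2. Then 5 min with 1 × 10^-7 M [3H]NE plus 1 × 10^-7 M [14C]-5-HT, counted by double labelling. Active uptake is the cocaine-sensitive (5 × 10^-4 M) part. 3–4 doses, 4 mice/dose; ED50 from semilog plots.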

Rattus norvegicus = species: Rattus norvegicus; experiment: In vitro inhibition of the accumulation of (-)-[3H]Norepinephrine in synaptosomes from the rat brain cortex; format: functional
[2] = Selectivity expressed as ratio between NE and 5-HT uptake inhibition in mouse brain slices; format: functional
[3] = Selectivity expressed as ratio between NE and 5-HT uptake inhibition in rat synaptosomes; format: functional, subcellular; conditions: Brain
Mus musculus [4] = species: Mus musculus; experiment: In vitro inhibition of the accumulation of (-)-[3H]Norepinephrine in slices from the middle part of the mouse brain.; format: functional

IC50 (Rattus norvegicus) | IC50 (Mus musculus [4]) | SMILES | ED50 (Mus musculus [1]) | Ratio [2] | Ratio [3]
1.4 µM | 7.8 µM | CN(C)CC/C=C(\c1ccc(Br)cc1)c1cccnc1 | 95 µmol/kg | 1.1 | 0.54
3.2 µM |  | CN(C)C/C=C(/c1ccc(Br)cc1)c1cccnc1 [ZIMELDINE] | > 98 µmol/kg |  | 32
6.6 µM | > 25 µM | CNCC/C=C(/c1ccc(Br)cc1)c1cccnc1 | > 98 µmol/kg | >50 | 28
0.0046 µM |  | CNC/C=C(\c1ccc(Br)cc1)c1cccnc1 [NORZIMELIDINE] | 25 µmol/kg |  | 0.058
0.15 µM |  | CN(C)C/C=C(\c1ccc(Br)cc1)c1cccnc1 | 25 µmol/kg |  | 0.68
0.24 µM |  | CNC/C=C(/c1ccc(Br)cc1)c1cccnc1 [NOMELIDINE] | > 102 µmol/kg |  | 6.3
0.007 µM | 0.5 µM | CNCCC=C1c2ccccc2CCc2ccccc21 [NORTRIPTYLINE] | 67 µmol/kg | 0.075 | 0.0035
22.5 µM | > 24 µM | CN(C)CC/C=C(/c1ccc(Br)cc1)c1cccnc1 | > 95 µmol/kg | >27 | 45
1 µM | 0.25 µM | CNCC/C=C(\c1ccc(Br)cc1)c1cccnc1 | 98 µmol/kg | 2.1 | 0.71

SMILES | IC50 (Rattus norvegicus) | IC50 (Mus musculus [4]) | ED50 (Mus musculus [1]) | Ratio [2] | Ratio [3]
CN(C)CCC=C1c2ccccc2CCc2ccccc21 [AMITRIPTYLINE] | 0.061 µM | 5.4 µM | 114 µmol/kg | 1.9 | 0.19

— ChEMBL document CHEMBL1124236, “Homoallylic amines related to zimeldine. A comparative study on neuronal serotonin and norepinephrine reuptake based on conformational analysis” (J Med Chem, 1988)
